High-throughput results as filed in PubChem.
Mdm2-MdmX inh = disrupts the human Mdm2-MdmX interaction; SaOS-2 split-luciferase Mdm2/MdmX complementation, luminescence; inhibition, % at 8 µM; 3% of 330,000 active; AID 485346;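 active = inhibition of at least 50% at 8 µM in the primary screen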
Target sequence (O15151 whole entry, looked up): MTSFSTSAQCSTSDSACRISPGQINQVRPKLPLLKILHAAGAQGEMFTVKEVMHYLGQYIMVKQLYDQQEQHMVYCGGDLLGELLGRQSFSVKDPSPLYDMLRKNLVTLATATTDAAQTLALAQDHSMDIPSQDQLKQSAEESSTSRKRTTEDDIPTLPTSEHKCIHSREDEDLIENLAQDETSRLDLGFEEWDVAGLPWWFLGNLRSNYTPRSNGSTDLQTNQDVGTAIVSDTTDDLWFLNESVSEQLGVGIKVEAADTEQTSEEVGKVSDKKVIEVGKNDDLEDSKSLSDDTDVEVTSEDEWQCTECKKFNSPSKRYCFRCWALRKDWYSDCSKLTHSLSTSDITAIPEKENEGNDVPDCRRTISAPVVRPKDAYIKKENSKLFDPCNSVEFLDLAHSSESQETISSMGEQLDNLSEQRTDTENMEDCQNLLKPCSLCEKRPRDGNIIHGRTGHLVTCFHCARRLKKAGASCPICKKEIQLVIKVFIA
Target sequence (Q00987 whole entry, looked up): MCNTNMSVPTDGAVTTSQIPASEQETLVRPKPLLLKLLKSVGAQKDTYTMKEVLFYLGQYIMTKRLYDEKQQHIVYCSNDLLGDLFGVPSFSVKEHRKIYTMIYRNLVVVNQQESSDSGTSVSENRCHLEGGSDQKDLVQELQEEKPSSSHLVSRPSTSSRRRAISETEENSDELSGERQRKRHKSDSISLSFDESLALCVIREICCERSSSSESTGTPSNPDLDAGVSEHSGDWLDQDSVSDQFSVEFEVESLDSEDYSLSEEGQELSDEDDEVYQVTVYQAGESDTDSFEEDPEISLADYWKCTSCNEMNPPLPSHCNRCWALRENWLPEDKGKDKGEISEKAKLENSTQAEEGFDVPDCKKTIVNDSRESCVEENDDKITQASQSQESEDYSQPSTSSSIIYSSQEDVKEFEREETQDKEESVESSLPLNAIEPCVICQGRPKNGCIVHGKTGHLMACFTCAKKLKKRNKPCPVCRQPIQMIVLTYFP
L major viab = Leishmania major promastigote growth inhibition; Leishmania major promastigotes, resazurin fluorescence viability; inhibition, % at 10 µM; 9% of 200,000 active; AID 1063; in the data active = inhibition above about 50%;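 note: promastigotes grown with compound for 44 hours at 28 °C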
T cruzi inh = T. cruzi replication inhibition. T. cruzi beta-gal in NIH3T3, luminescence, 90 h. inhibition, % (no concentration beside the values). 1.4% of 300,000 active. AID 1885;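 active = mean inhibition across valid replicates above about 55%, limit read from the data; inconclusive = mean below that limit but half or more replicates reach it; inactive = mean below it, under half of replicates reach it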;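 note: signal also drops with host cell toxicity which is not excluded here; higher percent means less beta-gal luminescence so fewer parasites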
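Read-out: Parasite load inhibition, % | Test system: Mouse NIH/3T3 fibroblasts infected with β-gal-expressing T. cruzi Tulahuen C4 | Amount: 5,000 cells/well | Medium: DMEM, 2% fetal bovine serum | Signal: GalScreen β-gal luminescence, detergent lysis, 60 min | Timing: 3 h attach, ≥90 h co-culture | Also added: Tulahuen C4 trypomastigotes, 5000/well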
SKKanGAS inh = blocks kanamycin growth of S. pyogenes SKKanGAS strain; BacTiter-Glo, 6 h; inhibition, % at 7.5 µM; 1.3% of 300,000 active; AID 1662;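 active = mean replicate score, as percent of positive control median, at least 50; inconclusive = mean below 50 but one replicate at or above 50; inactive = mean and every replicate below 50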;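 note: strain carries kanamycin resistance gene driven by streptokinase promoter and grows in 40 µg/ml kanamycin; loss of luminescence reflects streptokinase promoter inhibition or plain growth inhibition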
Beta cell apopt = blocks beta cell apoptosis | AID 435005 | protection from apoptosis, % (test concentration not listed) | 0.8% of 300,000 active | INS-1E cytokine-induced death, ATP luminescence, 48 h; percent of positive-control rescue, neutral wells zero;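 active = Every replicate reaches about 75%, or at least half do and their mean reaches it too, limit read from the data; inconclusive = At least half of replicates reach the limit but their mean does not; inactive = Under half of replicates reach the limit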;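 note: higher means more ATP so stronger rescue from cytokine killing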
CSC inhib = cancer stem cell inhibition. cancer stem cell-like cells viability, luminescence. inhibition, % at 7.5 µM. 1.1% of 300,000 active. AID 2717; in the data active = inhibition above about 75%; inconclusive = no clear call, values can overlap the other calls; tested in HMLE shEcad cells
Large screens that a line does not name were inactive. Hits are enriched below; roughly 9.4% of the tested compounds scored in any of these assays.

COc1ccc(OC)c(C2C=C(C34CC5CC(CC(C5)C3)C4)NC(=S)N2)c1 (stereo unspecified)	L major viab 99, T cruzi inh 65, SKKanGAS inh 52
CN(C)c1ccc(/C=C/C=C2/SC(=S)N(c3ccccc3)C2=O)cc1	CSC inhib 82
COc1ccc2[nH]c3c(=O)n(/N=C/c4ccc(OC)c(CN5CCCC5)c4)c(C)nc3c2c1	T cruzi inh 65, SKKanGAS inh 72 (no result: L major viab)
CCc1nnc(SCC(=O)Nc2ccc(N3CCN(S(C)(=O)=O)CC3)cc2)o1	none (no result: L major viab, CSC inhib)
COc1ccc(N2CC(C(=O)N/N=C/c3ccc([N+](=O)[O-])cc3)CC2=O)cc1 (stereo unspecified)	none
O=C(NCc1ccc2c(c1)OCO2)c1ccco1	none
CC(=O)Nc1ccc(NC2CCCCC2NS(=O)(=O)c2ccccc2)cc1 (stereo unspecified)	none (no result: L major viab)
CC(C)CN(CC(C)C)C(=O)CN1C(=O)NC2(CCCc3ccccc32)C1=O (stereo unspecified)	none (no result: L major viab)
CCc1cc(=O)oc2c(C)c(OCC(=O)N3CCCc4ccccc43)ccc12	L major viab 89
CN(C(=O)c1ccccc1)c1ccccc1C(=O)NCCc1ccccc1	none (no result: L major viab, Beta cell apopt)
CC(C)(C)C(=O)OCCNc1nc(-c2ccccc2)nc2ccccc12	L major viab 54
O=c1c(Cl)c(Nc2cccc(Cl)c2)cnn1-c1nc2ccccc2s1	L major viab 56
Cc1ccc(S(=O)(=O)N(C(=N)N)c2nc(N(C)C)nc(N(C)C)n2)cc1	T cruzi inh 55.0 (no result: L major viab)
CN(C)c1cc[n+](CC[n+]2ccc(N(C)C)cc2)cc1	none (no result: L major viab)
O=C1CNC(=S)N1CCc1ccc(O)c(O)c1	none (no result: L major viab)
CCOC(=O)Cc1c(C)nc(Cc2ccc(OC(C)C)cc2)[nH]c1=O	none
CCCN(Cc1nnc(-c2ccccc2Cl)o1)C(=O)COc1ccc(Cl)cc1	none (no result: L major viab, T cruzi inh, SKKanGAS inh, CSC inhib)
CSc1ccc(/C=N/n2c(COc3ccccc3)n[nH]c2=S)cc1	none (no result: L major viab)
Cc1cc(Nc2ccccc2)n(C(=O)c2ccc(Cl)cc2)n1	none
COc1cc(S(=O)(=O)Nc2cccnc2)ccc1Cl	none (no result: L major viab, Beta cell apopt)
Cn1ccnc1Sc1ccc(C(N)=O)cc1[N+](=O)[O-]	none
Cc1ccc(-c2cc(C(F)F)n3ncc(C(=O)N4CCN(c5ccccn5)CC4)c3n2)cc1	L major viab 100.2, T cruzi inh 60.1
C[C@@]12CCC=C[C@H]1[C@H](c1ccc(F)c(/C=C/c3ccccc3)c1)N(Cc1ccccc1)C2=O	CSC inhib 94 (no result: L major viab)
O=C(N/N=C/c1c(O)ccc2ccccc12)c1ccc[n+](CCO)c1	none
Nc1c(S(=O)(=O)c2ccccc2)c2nc3ccccc3nc2n1CCN1CCOCC1	none
Cc1cc(C)c(OCC(=O)N(Cc2ccc(N(C)C)cc2)C2CCS(=O)(=O)C2)c(C)c1 (stereo unspecified)	none (no result: L major viab)
COc1cc(OC)cc(N(C(=O)C2COc3ccccc3O2)C(C(=O)NC2CCCCC2)c2ccc(O)cc2)c1 (stereo unspecified)	L major viab 64 (no result: Beta cell apopt)
CN(C)S(=O)(=O)c1cccc(-c2nn(-c3ccccc3)cc2/C=C(/C#N)C(=O)NCc2ccco2)c1	none
Cc1cccc(NC(=O)CSc2nc(C3CC3)nc3ccccc23)c1	none (no result: L major viab)
Cn1c(-c2ccc(F)cc2)cnc1NCc1ccc(C#N)cc1	L major viab 92
CCC1CCCCN1C1Sc2ccc(C(=O)OC)cc2NC1=O (stereo unspecified)	L major viab 100
Cc1ccc(-c2nnc(N3CCCCCC3)c3ccccc23)cc1	T cruzi inh 64 (no result: L major viab)
CCC(=O)NC(=S)NNC(=O)c1ccc([N+](=O)[O-])cc1	L major viab 97
O=C(N/N=C/c1ccccn1)c1cc(-c2cccc3ccccc23)n[nH]1	L major viab 73
O=[N+]([O-])c1ccc(/C=N/Nc2ccc3ccccc3c2)o1	none
CN1CCN(Cc2nnc(-c3ccccc3)o2)CC1	none (no result: L major viab)
C#C[C@]1(O)CC[C@H]2[C@@H]3CCc4cc(OC5CCCC5)ccc4[C@H]3CC[C@@]21C	T cruzi inh 55, SKKanGAS inh 103, CSC inhib 98 (no result: L major viab)
O=C1CSC(=Nc2cccc([N+](=O)[O-])c2)N1	none (no result: L major viab)
CC(C)Oc1ccccc1C1Nc2ccccc2C(=O)N1c1ccc2c(c1)OCCO2 (stereo unspecified)	L major viab 63
CN1CCN(c2ccc(CNS(=O)(=O)Cc3cccc(C(F)(F)F)c3)cc2)CC1	Beta cell apopt 86 (no result: L major viab)
COc1ccc(N(Cc2cc3cccc(C)c3[nH]c2=O)C(=O)C2CCCO2)cc1 (stereo unspecified)	none (no result: L major viab)
Cc1cc(Cl)c(OCCCN2CCCCC2)c(Br)c1	L major viab 97 (no result: Beta cell apopt, CSC inhib)
COc1ccc(-n2nnnc2SCC(=O)Nc2ccccc2N2CCOCC2)cc1OC	L major viab 93
O=C(Cn1cncn1)c1ccccc1Br	none (no result: L major viab)
Cc1ccc(C(=O)NCC(=O)NCC(=O)OCC(=O)c2ccc(Br)cc2)cc1	none
CCOC(=O)c1ccc(NC(=S)N(CCCN2CCCC2)Cc2cccs2)cc1	L major viab 82 (no result: Beta cell apopt, CSC inhib)
O=S(=O)(Nc1ccc(O)c(CN2CCCCC2)c1)c1ccccc1	L major viab 99
O=C(c1ccc([N+](=O)[O-])o1)N1CCc2ccccc2C1	T cruzi inh 57 (no result: L major viab)
COc1cccc(CC2(CO)CCCN(Cc3ccc4c(c3)OCCO4)C2)c1 (stereo unspecified)	L major viab 53
CCN(CC)S(=O)(=O)c1ccc(/C=C/C(=O)Nc2ccc(F)cc2F)cc1	L major viab 56
CC1(C)C2CCC1(CS(=O)(=O)Nc1ccc(S(=O)(=O)N3CCCC3)cc1)C(=O)C2 (stereo unspecified)	L major viab 50
C/C=C/c1ccc(OCC(O)CN(C)Cc2ccc(SC)cc2)c(OC)c1 (stereo unspecified)	T cruzi inh 60 (no result: L major viab)
O=C(N/N=C/c1c(O)ccc2ccccc12)Nc1ccccc1	SKKanGAS inh 93 (no result: L major viab)
COc1cc(/C=C/C(=O)OCC(=O)N2CCN(S(=O)(=O)c3ccc(C)cc3C)CC2)ccc1O	L major viab 98
COc1ccccc1OCCOCCOc1ccc(C)cc1Br	none (no result: Beta cell apopt)
CCN(CC)S(=O)(=O)c1ccc(/C=C/C(=O)Nc2ccc(F)c(F)c2F)cc1	L major viab 89
CCN(C1CCCCC1)S(=O)(=O)c1ccc(S(=O)(=O)N(CC(=O)Nc2ccccc2)C2CC2)cc1	T cruzi inh 55 (no result: CSC inhib)
Cc1cc(NC(=S)NC(=O)c2ccccc2)ccc1-c1cc2ccccc2oc1=O	none
Cc1ccc(C2(c3ccc(C)cc3)CC2C(=O)NCc2cccnc2)cc1 (stereo unspecified)	none
Cc1cccc(OCCCC(=O)NCC(=O)Nc2cccc(C)c2C)c1	none
COc1ccc2oc(C(=O)OCC(=O)/C(C#N)=C(\C)N)c(C)c2c1	none
